The source made the active and inactive calls. The rule behind the calls is not given here.
Assays:
[1] = AUC (0 to t) in Sprague-Dawley rat at 1 mg/kg, iv; format: ADME, organism-based; details: in vivo
Outline: (§1)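 Male Sprague-Dawley rats (6–8 weeks) fasted overnight, dosed IV or orally; compound dissolved in 5% DMSO/40% PEG400/55% saline (dosing solution 1 mg/mL). Blood (~0.2 mL) from jugular vein into heparin; IV sampling 1 min–8 h, oral 5 min–24 h. Plasma separated by centrifugation at 2–8 °C, stored at −80 °C until analysis.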

[2] = biological target: T1, Platelet-derived growth factor receptor alpha (Homo sapiens, UniProt P16234); details: NCI-H1703, 1 uM
T1 sequence (P16234 whole entry): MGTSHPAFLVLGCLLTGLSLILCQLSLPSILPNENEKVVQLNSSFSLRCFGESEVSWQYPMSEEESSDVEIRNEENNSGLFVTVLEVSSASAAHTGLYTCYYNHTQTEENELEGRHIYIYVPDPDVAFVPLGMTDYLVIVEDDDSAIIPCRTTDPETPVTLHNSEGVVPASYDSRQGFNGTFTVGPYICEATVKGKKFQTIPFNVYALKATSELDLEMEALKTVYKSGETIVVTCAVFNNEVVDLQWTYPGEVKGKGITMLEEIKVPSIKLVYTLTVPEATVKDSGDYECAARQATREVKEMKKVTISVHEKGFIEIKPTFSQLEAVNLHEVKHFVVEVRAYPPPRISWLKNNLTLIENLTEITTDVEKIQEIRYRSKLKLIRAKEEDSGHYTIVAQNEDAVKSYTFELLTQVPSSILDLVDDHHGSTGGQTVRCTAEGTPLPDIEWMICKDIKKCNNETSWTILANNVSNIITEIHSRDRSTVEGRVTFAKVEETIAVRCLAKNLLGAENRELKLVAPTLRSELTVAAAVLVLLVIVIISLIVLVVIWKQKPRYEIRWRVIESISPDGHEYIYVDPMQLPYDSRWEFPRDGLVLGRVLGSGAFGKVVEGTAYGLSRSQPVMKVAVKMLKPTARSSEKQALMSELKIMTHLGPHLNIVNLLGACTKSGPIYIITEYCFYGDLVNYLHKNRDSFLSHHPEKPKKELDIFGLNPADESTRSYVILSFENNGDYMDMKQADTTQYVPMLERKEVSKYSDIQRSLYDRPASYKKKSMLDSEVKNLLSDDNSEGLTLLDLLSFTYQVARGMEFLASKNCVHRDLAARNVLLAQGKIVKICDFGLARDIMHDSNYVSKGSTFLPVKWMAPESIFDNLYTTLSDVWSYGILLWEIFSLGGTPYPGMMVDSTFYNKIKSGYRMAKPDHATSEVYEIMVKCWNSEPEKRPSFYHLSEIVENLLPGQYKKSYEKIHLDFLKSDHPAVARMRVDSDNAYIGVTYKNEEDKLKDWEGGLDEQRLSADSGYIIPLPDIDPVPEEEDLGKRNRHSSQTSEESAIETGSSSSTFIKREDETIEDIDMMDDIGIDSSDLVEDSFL

[3] = biological target: T1, Platelet-derived growth factor receptor alpha; details: NCI-H1703, 1 uM; remark: listed apart in the source
[4] = AUC (0 to infinity) in Sprague-Dawley rat at 1 mg/kg, iv; format: ADME, organism-based; design: dose 1 mg/kg, time infinity, route intravenous; details: in vivo; outline: as §1
NCI-H1703 [5] = assay: Antiproliferative activity against human NCI-H1703 cells after 72 hrs by CellTiter-Glo or CCK-8 assay; format: functional; details: NCI-H1703, 72 h
Outline: (§2)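 Cells in RPMI 1640 with 10% FBS at 37 °C, 5% CO2, seeded at 1–3 × 10^4 cells/mL with serial compound dilutions for 72 h. Viability read by CellTiter-Glo luminescence or CCK-8 absorbance (450/655 nm), normalized to DMSO control.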

EOL1 [6] = assay: Antiproliferative activity against human EOL-1 cells after 72 hrs by CellTiter-Glo or CCK-8 assay; format: functional; details: EOL1, 72 h; outline: as §2
EOL1 [7] = assay: Antitumor activity against human EOL-1 cells xenografted in nu/nu mouse assessed as tumor growth inhibition at 50 mg/kg/day, ip; format: functional; details: read-out: TGI
Outline: (§3)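 Female nu/nu mice (6 weeks) given subcutaneous right-flank injection of 5 million EOL-1 cells in PBS/Matrigel 1:1. At 200–400 mm3 tumors, randomized to groups of 6 and dosed daily i.p. for 14 days at 25, 50 or 100 mg/kg/d in 0.5% methylcellulose/0.4% Tween80. Tumor volume = W²×L/2, measured daily.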

[8] = Tmax in Sprague-Dawley rat at 10 mg/kg, po; format: ADME, organism-based; details: in vivo
Outline: (§4)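 Male Sprague-Dawley rats, 6–8 weeks old and fasted overnight, dosed IV at 1 mg/kg or PO at 10 mg/kg. Formulation was 5% DMSO/40% PEG400/55% saline (1 mg/mL). Jugular blood collected on heparin from 1 min to 8 h (IV) or 5 min to 24 h (PO). Plasma separated by centrifugation at 2–8 °C and stored at −80 °C.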

[9] = Cytotoxicity against mouse BA/F3 cells after 72 hrs by CellTiter-Glo or CCK-8 assay; format: cell-based, BaF3
Outline: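 Parental BaF3 or IL-3-independent TEL-kinase BaF3 lines, made by retroviral infection and puromycin selection, grown in RPMI 1640 with 10% FBS. Cells seeded at 1–3 × 10^4 cells/mL with serial compound concentrations for 72 h. Viability read by CellTiter-Glo luminescence or CCK-8 absorbance at 450/655 nm and normalised to DMSO. GI50 obtained by triplicate testing with linear regression. Selectivity is the ratio of the two GI50 values.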

[10] = Oral bioavailability in Sprague-Dawley rat at 10 mg/kg; format: ADME, organism-based; details: in vivo; outline: as §4
EOL1 [11] = assay: Antitumor activity against human EOL-1 cells xenografted in nu/nu mouse assessed as tumor growth inhibition at 100 mg/kg/day, ip; format: functional; details: read-out: TGI; outline: as §3
[12] = Cmax in Sprague-Dawley rat at 1 mg/kg, iv; format: ADME, organism-based; design: dose 1 mg/kg, route intravenous; details: in vivo; outline: as §4
Mus musculus = assay: Toxicity in nu/nu mouse xenografted with human EOL-1 cells assessed as change in body weight at 25 to 100 mg/kg/day, ip; format: organism-based; details: in vivo
Outline: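 Female nu/nu mice, 6 weeks old, implanted subcutaneously in the right flank with 5 million EOL-1 cells in PBS/Matrigel 1:1. At tumour size 200–400 mm³, mice randomised into groups of 6 and given daily IP doses of 25, 50 or 100 mg/kg in 0.5% methylcellulose/0.4% Tween80, or vehicle, for 14 days. Body weight measured daily and normalised to initial weight; mean ± SEM.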

[13] = biological target: T1, Platelet-derived growth factor receptor alpha; details: NCI-H1703, 1 uM; remark: listed apart in the source
NCI-H1703 [14] = assay: Antiproliferative activity against human NCI-H1703 cells after 72 hrs in presence of PDGF-AA by CellTiter-Glo or CCK-8 assay; format: functional; details: NCI-H1703, 72 h; outline: as §2
EOL1 [15] = assay: Antitumor activity against human EOL-1 cells xenografted in nu/nu mouse assessed as tumor growth inhibition at 25 mg/kg/day, ip; format: functional; details: read-out: TGI; outline: as §3
[16] = biological target: T1, Platelet-derived growth factor receptor alpha; details: 1 uM
[17] = Tmax in Sprague-Dawley rat at 1 mg/kg, iv; format: ADME, organism-based; details: in vivo; outline: as §4
[18] = AUC (0 to infinity) in Sprague-Dawley rat at 10 mg/kg, po; format: ADME, organism-based; design: dose 10 mg/kg, route oral, time infinity; details: in vivo; outline: as §1
[19] = biological target: T1, Platelet-derived growth factor receptor alpha; details: 100 nM
[20] = AUC (0 to t) in Sprague-Dawley rat at 10 mg/kg, po; format: ADME, organism-based; details: in vivo; outline: as §1
[21] = biological target: T1, Platelet-derived growth factor receptor alpha; details: 1 uM; remark: listed apart in the source
[22] = Cmax in Sprague-Dawley rat at 10 mg/kg, po; format: ADME, organism-based; design: dose 10 mg/kg, route oral; details: in vivo; outline: as §4

Cc1ccc(NC(=O)c2ccc(CN3CCN(C)CC3)cc2)cc1Nc1nccc(-c2cccnc2)n1 [IMATINIB]
AUC(0-t) [1]: 0.856 µg·h/mL | inhibition [2]: Active | inhibition [3]: Active | AUC(0-inf) [4]: 0.869 µg·h/mL | GI50 (NCI-H1703 [5]): 2.1 µM | GI50 (EOL1 [6]): < 0.001 µM | inhibition in vivo at 50 mg/kg/day (EOL1 [7]): 100% | Tmax [8]: 6.67 h | GI50 at 72 h [9]: > 10 µM | bioavailability [10]: 76.5% | inhibition in vivo at 100 mg/kg/day (EOL1 [11]): 100% | Cmax [12]: 0.547 µg/mL | Activity (Mus musculus): Toxic | inhibition [13]: Active | GI50 (NCI-H1703 [14]): 0.23 µM | inhibition in vivo at 25 mg/kg/day (EOL1 [15]): 99.9% | inhibition [16]: Active | Tmax [17]: 1.02 min | AUC(0-inf) [18]: 6.65 µg·h/mL | inhibition [19]: inactive | AUC(0-t) [20]: 6.46 µg·h/mL | inhibition [21]: Active | Cmax [22]: 0.531 µg/mL

From ChEMBL document CHEMBL4229344 (Eur J Med Chem, 2018)
